A selection: hits, their analogues and other compounds. The true share with any hit is near 2.8%.
T cell HTS: T cell immune modulation candidate. 330,000 compounds, 0.068% hits. response (vesicle binding), % at 7 µM. 2C CD8+ T cell-vesicle binding, flow cytometry; stronger effect = lower value;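 active means response, share of CD8 T cells binding vesicles, and their 90th percentile fluorescence all below set limits, cut at about 80% in these data, passing the limit was not always enough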;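 further: values below 100% mean blocked vesicle binding to the CD8+ T cells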
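Material: murine 2C transgenic CD8+ T lymphocytes / Also added: QL9-peptide-loaded Drosophila micro-vesicles bearing Ld, ICAM-1 and B7-1 / Schedule: binding step 1.5 h, 37 °C, antibody labelling 20 min, ice / Signal: flow cytometry, PE anti-B7-1 (FL2) versus Alexa647 anti-CD8 (FL8), PFA-fixed / Evaluation: percent CD8+ FL2 mean versus row control / Benchmarks: naked versus QL9-loaded vesicles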
GASC-1 inh: human JMJD2C demethylase inhibition; AID 2099; 330,000 compounds, 0.069% hits; Q9H3R0; GST-JMJD2C(1-420) H3K9me3 demethylation, DELFIA europium; inhibition, % at 2.35 µM;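 active means more than half of a compound's replicate wells show inhibition beyond 50%, single wells judged on their own value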;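 further: signal counts dimethyl H3K9 product captured on neutravidin plate; 0% = median of DMSO wells and 100% = 0.3 times that DMSO median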
Target sequence (Q9H3R0 1-420 limits assumed): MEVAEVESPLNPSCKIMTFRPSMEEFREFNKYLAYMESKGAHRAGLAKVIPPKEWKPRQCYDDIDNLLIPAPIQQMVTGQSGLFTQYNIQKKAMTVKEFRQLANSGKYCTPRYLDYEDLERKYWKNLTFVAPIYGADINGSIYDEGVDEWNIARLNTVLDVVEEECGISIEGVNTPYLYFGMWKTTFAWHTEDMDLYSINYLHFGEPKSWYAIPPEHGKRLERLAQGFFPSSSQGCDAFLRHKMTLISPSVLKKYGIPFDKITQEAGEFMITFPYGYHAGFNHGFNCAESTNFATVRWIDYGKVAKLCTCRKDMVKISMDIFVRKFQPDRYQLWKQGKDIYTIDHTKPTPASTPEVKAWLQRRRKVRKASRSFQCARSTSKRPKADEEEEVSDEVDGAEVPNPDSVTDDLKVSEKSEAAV
Rtt109 Vps75: blocks Candida albicans Rtt109/Vps75 acetyltransferase activity; Q5AAJ8; purified Rtt109/Vps75, ThioGlo CoA-SH fluorescence, 4 h; inhibition, % at 34.9 µM; 330,000 compounds, 0.16% hits; AID 540336;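 active means inhibition of at least 50% in every replicate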
NR3A LBD binder: NR3A (human) ligand-binding domain modulation; NR3A LBD differential scanning fluorimetry, Tm shift; 0% = protein alone, 100% = glycine-bound protein; Tm shift relative to glycine control, % at 25 µM; 340,000 compounds, 2.5% hits; AID 1259313;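 active means melting temperature shift of at least 10% of the positive control shift, at one fixed dose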
Active calls of the source: *; i = inactive; / = no result shown; ! = repeats disagree.

SMILES	T cell HTS	GASC-1 inh	Rtt109 Vps75	NR3A LBD binder
COc1ccc(CN2C(=O)c3ccccc3C(/C=N/OCc3ccc(Cl)cc3)C2=O)cc1 (stereo unspecified)	506	-3	-24	11*
CCC(C)N(C(=O)Cn1cnc2c1c(=O)n(C)c(=O)n2C)C1CCS(=O)(=O)C1 (stereo unspecified)	264	5	2	2
O=C(C=Cc1ccccc1)c1c[nH]c2ccccc2c1=O	/	/	4	-17
CCOc1cc(/C=C/c2ccc3cccc([N+](=O)[O-])c3n2)ccc1O	113	-6	4	25*
O=C1CC(N(CCc2ccccc2)C(=S)Nc2ccccc2)C(=O)N1c1ccc(F)cc1 (stereo unspecified)	677	1	0	27*
S=C(NCCc1ccc(Cl)cc1)Nc1ccc(Cl)cc1Cl	84	-8	5	18*
CCOC(=O)C(=O)NC12CC3CC(CC(C3)C1)C2	476	-2	-6	11*
CC(C)N(C(=O)CSc1nnc(NC(=O)c2ccco2)s1)C(C)C	154	4	14	-1
COc1ccc(Cc2nnc(NC(=O)c3cc(OC)c(OC)c(OC)c3)s2)cc1	538	-5	55*	4
O=C(N/N=C/C=C/c1ccc2c(c1)OCO2)c1ccc([N+](=O)[O-])cc1	450	-2	3	-2
O=C(CSc1ncc(-c2ccc(F)cc2)[nH]1)Nc1cccc(O)c1	302	8	/	16*
Cc1c(C(=O)N2CCc3ccccc32)oc2ccccc12	453	11	-13	14*
O=C(Nc1cccc(Cl)c1)Nc1nc(-c2ccc(Cl)cc2)cs1	379	12	3	36*
CC(C)C(=O)NCCc1c[nH]c2ccccc12	295	4	3	5
Cc1ccc(OCC(=O)Nc2ccc(NC(=O)c3ccco3)cc2)c(C)c1	373	2	-2	29*
COc1ccc(NC(=O)CN(C)C(=O)CNC(=O)c2ccc3ccccc3c2)cc1	/	/	-2	0
CC1CCN(S(=O)(=O)c2ccc(C(=O)OC(C)C(=O)N(C)C3CCCCC3)cc2)CC1 (stereo unspecified)	438	-6	-1	15*
CCN(CC(=O)Nc1ccc2c(c1)OCCO2)C(=O)C(C)Oc1ccc(Cl)cc1 (stereo unspecified)	i	1	5	-1
N#Cc1c(Cl)nsc1NC(=O)c1ccccc1	500	17	/	11*
Nc1nc2ccc(C(=O)Nc3ccccc3)cc2s1	242	-5	7	-2
CC(C)c1ccc(N(CC(=O)NCCCN2CCOCC2)S(=O)(=O)c2ccccc2)cc1	/	/	9	1
O=C(COC(=O)c1ccc2[nH]c3c(c2c1)CCCC3)Nc1ccccc1	92	-1	4	22*
OC[C@@H]1[C@@H](c2ccc(Cl)cc2)C(c2ccc(F)cc2)=NN1c1ccccc1	/	/	-14	30*
CCOC(=O)c1c(NC(=S)Nc2ccccc2)sc2c1CC(C)(C)SC2	205	-3	-3	13*
Cc1ccc(C(=O)CN2C(=O)C(=O)N(Cc3ccccc3)C2=O)cc1	244	32	-6	18*
SMILES	T cell HTS	GASC-1 inh	Rtt109 Vps75	NR3A LBD binder
CCN(Cc1ccccc1)C(=O)c1oc2ccc(S(=O)(=O)N3CCOCC3)cc2c1C	342	-6	0	-3
O=C(Nc1ccc(Cl)c(Cl)c1)c1ccccc1	524	-1	-8	2
O=C(N/N=C/c1c[nH]c2ccc(Br)cc12)c1ccncc1	197	-3	14	26*
O=C(NNC(=S)NC(=O)c1ccccc1[N+](=O)[O-])c1ccccc1O	179	-28	-9	-4
Cc1nc(C)c(-c2csc(Nc3ccc(C(=O)O)c(O)c3)n2)s1	139	7	0	-1
Cc1cc(C)n2ncc(/C(N)=N/OC(=O)Nc3ccccc3)c2n1	302	-8	2	1
COc1cc([N+](=O)[O-])ccc1NC(=S)Nc1cc(C(=O)OC(C)C)cc(C(=O)OC(C)C)c1	141	-1	1	12*
OCCCCc1nccc2c1[nH]c1ccccc12	17	-8	-39	12*
O=C(CCC1COc2ccccc2O1)Nc1ccc(Cl)cn1 (stereo unspecified)	158	/	5	12*

Compound activity deposited in PubChem by several laboratories.
